ChEMBL document CHEMBL4689842, “EUbOPEN Chemogenomics Library wave 1” (2021)
“And” between values parts separate entries of the source, which are not always exact repeats. Equal entries are not always repeated.

Test system: HEK-293T
Experiment: Multiplex assay against HEK293T;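 as to Population Tubulin-Different-Phenotype (%): share of the cells with healthy nuclei that show this phenotype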
Format: toxicity, cell-based
Details: human
How it was run: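 Compound was added to live cells that had been stained at seeding with Hoechst33342, BioTracker Green Microtubule Cytoskeleton Dye, MitoTracker Red and Annexin V Alexa Fluor 680, and imaging followed on a CQ1 microscope at 37°C and 5% CO2. CellPathfinder machine-learning gating divided cells into Hoechst high-intensity objects or normal cells, normal cells into healthy, pyknosed or fragmented nuclei, and pyknosed cells into mitotic or apoptotic. Tubulin, mitochondrial-mass and membrane-permeability phenotypes are per cents of healthy-nucleus cells.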

[1] = 12 h, 1 µM, compound concentration 1 uM, replicate 1
[2] = 12 h, 1 µM, compound concentration 1 uM, replicate 2
[3] = 12 h, 10 µM, compound concentration 10 uM, replicate 1
[4] = 12 h, 10 µM, compound concentration 10 uM, replicate 2
[5] = 24 h, 1 µM, compound concentration 1 uM, replicate 1
[6] = 24 h, 1 µM, compound concentration 1 uM, replicate 2
[7] = 24 h, 10 µM, compound concentration 10 uM, replicate 1
[8] = 24 h, 10 µM, compound concentration 10 uM, replicate 2

## CC[C@@]1(O)C(=O)OCc2c1cc1n(c2=O)Cc2cc3ccccc3nc2-1 [CAMPTOTHECIN]
[1]
  Population Apoptotic (%): 13% and 29% and 33%
  Population Healthy Nuclei (%): 67% and 60% and 69%
  Population Membrane Permeable-Phenotype (%): 5% and 3%
  Population Mitochondria Different-Phenotype (%): 5% and 3%
  Population Mitotic Cells (%): 86% and 70% and 66%
  Population Normal (%): 94% and 66% and 79%
  Population Tubulin-Different-Phenotype (%): 5% and 0% and 2%
  Total Cell Count: 915 and 710 and 886
[2]
  Population Healthy Nuclei (%): 94% and 77% and 79%
  Population Membrane Permeable-Phenotype (%): 2% and 1%
  Population Mitochondria Different-Phenotype (%): 19% and 9%
  Population Mitotic Cells (%): 87% and 81% and 50%
  Population Normal (%): 98% and 95% and 96%
  Population Pyknosed Nuclei (%): 2% and 1% and 0%
  Total Cell Count: 1821 and 1627 and 1427
[3]
  Population Apoptotic (%): 16%
  Population Fragmented Nuclei (%): 15%
  Population Healthy Nuclei (%): 57%
  Population Hoechst High Intensity Objects (%): 13%
  Population Membrane Permeable-Phenotype (%): 3%
  Population Mitochondria Different-Phenotype (%): 2%
  Population Mitotic Cells (%): 83%
  Population Normal (%): 86%
  Population Pyknosed Nuclei (%): 26%
  Population Tubulin-Different-Phenotype (%): 2%
  Total Cell Count: 665
[4]
  Population Apoptotic (%): 20%
  Population Fragmented Nuclei (%): 3%
  Population Healthy Nuclei (%): 93%
  Population Hoechst High Intensity Objects (%): 2%
  Population Membrane Permeable-Phenotype (%): 2%
  Population Mitochondria Different-Phenotype (%): 14%
  Population Mitotic Cells (%): 80%
  Population Normal (%): 97%
  Population Pyknosed Nuclei (%): 3%
  Population Tubulin-Different-Phenotype (%): 9%
  Total Cell Count: 1781
[5]
  Population Apoptotic (%): 26% and 33% and 22%
  Population Healthy Nuclei (%): 68% and 76% and 85%
  Population Membrane Permeable-Phenotype (%): 7% and 5% and 4%
  Population Mitochondria Different-Phenotype (%): 3% and 4% and 5%
  Population Mitotic Cells (%): 73% and 66% and 77%
  Population Normal (%): 69% and 81% and 96%
  Population Pyknosed Nuclei (%): 5% and 2% and 10%
  Population Tubulin-Different-Phenotype (%): 5% and 6%
  Total Cell Count: 653 and 837 and 854
[6]
  Population Fragmented Nuclei (%): 18% and 8%
  Population Healthy Nuclei (%): 81% and 78% and 90%
  Population Hoechst High Intensity Objects (%): 5%
  Population Membrane Permeable-Phenotype (%): 2% and 1%
  Population Mitochondria Different-Phenotype (%): 6% and 8% and 7%
  Population Mitotic Cells (%): 100% and 62%
  Population Normal (%): 94%
  Population Pyknosed Nuclei (%): 0%
  Population Tubulin-Different-Phenotype (%): 8% and 13%
  Total Cell Count: 1448 and 1582 and 1694
[7]
  Population Apoptotic (%): 23%
  Population Fragmented Nuclei (%): 11%
  Population Healthy Nuclei (%): 73%
  Population Hoechst High Intensity Objects (%): 8%
  Population Membrane Permeable-Phenotype (%): 4%
  Population Mitochondria Different-Phenotype (%): 2%
  Population Mitotic Cells (%): 76%
  Population Normal (%): 92%
  Population Pyknosed Nuclei (%): 15%
  Population Tubulin-Different-Phenotype (%): 3%
  Total Cell Count: 575
[8]
  Population Apoptotic (%): 44%
  Population Fragmented Nuclei (%): 8%
  Population Healthy Nuclei (%): 90%
  Population Hoechst High Intensity Objects (%): 4%
  Population Membrane Permeable-Phenotype (%): 0%
  Population Mitochondria Different-Phenotype (%): 4%
  Population Mitotic Cells (%): 55%
  Population Normal (%): 95%
  Population Pyknosed Nuclei (%): 0%
  Population Tubulin-Different-Phenotype (%): 5%
  Total Cell Count: 1706
